Source: ChEMBL document CHEMBL1150585, “Phytotoxic compounds from Prionosciadium watsoni” (J Nat Prod, 2002)
The source made the active and inactive calls. The calls are words filed in the database; no cut-off is given here.

Key:
[1] = target: Calmodulin (Spinacia oleracea) (UniProt P04353); experiment: Binding affinity to spinach calmodulin assessed as modification of electrophoretic mobility at 0.033 ug/mL after 1.5 hrs by SDS-PAGE in presence of calcium chloride
Method in brief: (§1)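 Bovine brain and spinach calmodulin, 2 µg samples, pretreated 1.5 h at 30 °C with 1 mM CaCl2 and compound (0.033 µg/mL). Denaturing SDS-PAGE on 15% polyacrylamide gels in presence of Ca2+. Read-out is change in electrophoretic mobility relative to an untreated calmodulin lane.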

Calmodulin (Bos taurus) = Calmodulin (Bos taurus) (UniProt P62157); experiment: Binding affinity to bovine brain calmodulin assessed as modification of electrophoretic mobility at 0.033 ug/mL after 1.5 hrs by SDS-PAGE in presence of calcium chloride; method in brief: as §1
Echinochloa crus-galli = experiment: Phytotoxicity against Echinochloa crus-galli assessed as inhibition of radicle elongation by petri dish bioassay; format: functional, organism-based
Method in brief: (§2)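 Petri dish germination and radicle elongation bioassay on seedlings at 28 °C. Pure compounds tested at 10, 50, 100 and 200 µg mL-1, with 2,4-D as positive control. IC50 derived by Probit analysis from percent radicle growth or germination inhibition; ANOVA (p < 0.05).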

[2] = system: Amaranthus hypochondriacus; experiment: Phytotoxicity against Amaranthus hypochondriacus assessed as inhibition of radicle elongation by petri dish bioassay; format: functional, organism-based; method in brief: as §2
Lemna aequinoctialis [3] = experiment: Phytotoxicity against Lemna paucicostata assessed as growth inhibition at 25 uM after 3 days relative to control; format: functional; settings: 72 h, read-out: GI
Method in brief: (§3)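 Lemna culture of 10 colonies, three fronds each, in 3 mL half-strength Hunter's medium containing compound for 3 days (72 h). Percent growth inhibition is versus culture-medium control, as means of three replicates ± standard deviation; significance by Student's unpaired t-test.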

Lemna aequinoctialis [4] = experiment: Phytotoxicity against Lemna paucicostata assessed as chlorophyll reduction at 12 uM after 3 days by ultraviolet spectroscopy relative to control; format: functional; settings: 72 h
Method in brief: (§4)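 Duckweed (Lemna) culture: 10 colonies of three fronds each in 3 mL half-strength Hunter's medium with compound, run 3 days. Afterwards plants are removed from medium, blotted and extracted overnight in the dark with 5 mL DMSO. Chlorophyll is expressed on fresh weight basis. Reduction is relative to culture-medium control, as means of three replicates ± standard deviation, with Student's unpaired t-test.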

Lemna aequinoctialis [5] = experiment: Phytotoxicity against Lemna paucicostata assessed as growth inhibition at 12 uM after 3 days relative to control; format: functional; settings: 72 h, read-out: GI; method in brief: as §3
Lemna aequinoctialis [6] = experiment: Phytotoxicity against Lemna paucicostata assessed as chlorophyll reduction at 50 uM after 3 days by ultraviolet spectroscopy relative to control; format: functional; settings: 72 h, read-out: GI; method in brief: as §4
Lemna aequinoctialis [7] = experiment: Phytotoxicity against Lemna paucicostata assessed as growth inhibition at 100 uM after 3 days relative to control; format: functional; settings: 72 h, read-out: GI; method in brief: as §3
Lemna aequinoctialis [8] = experiment: Phytotoxicity against Lemna paucicostata assessed as growth inhibition at 50 uM after 3 days relative to control; format: functional; settings: 72 h, read-out: GI; method in brief: as §3
Lemna aequinoctialis [9] = experiment: Phytotoxicity against Lemna paucicostata assessed as chlorophyll reduction at 100 uM after 3 days by ultraviolet spectroscopy relative to control; format: functional; settings: 72 h, read-out: GI; method in brief: as §4
Lemna aequinoctialis [10] = experiment: Phytotoxicity against Lemna paucicostata assessed as chlorophyll reduction at 25 uM after 3 days by ultraviolet spectroscopy relative to control; format: functional; settings: 72 h, read-out: GI; method in brief: as §4
Lemna aequinoctialis [11] = experiment: Phytotoxicity against Lemna paucicostata assessed as chlorophyll reduction at 200 uM after 3 days by ultraviolet spectroscopy relative to control; format: functional; settings: 72 h, read-out: GI; method in brief: as §4
Lemna aequinoctialis [12] = experiment: Phytotoxicity against Lemna paucicostata assessed as growth inhibition at 200 uM after 3 days relative to control; format: functional; settings: 72 h, read-out: GI; method in brief: as §3

| SMILES | Activity [1] | Activity (Calmodulin (Bos taurus)) | Activity (Echinochloa crus-galli) | IC50 (Echinochloa crus-galli) | Activity [2] | IC50 [2] | inhibition of growth at 25 µM (Lemna aequinoctialis [3]) | chlorophyll reduction at 12 µM (Lemna aequinoctialis [4]) | inhibition of growth at 12 µM (Lemna aequinoctialis [5]) | inhibition of growth at 50 µM (Lemna aequinoctialis [6]) | inhibition of growth at 100 µM (Lemna aequinoctialis [7]) | inhibition of growth at 50 µM (Lemna aequinoctialis [8]) | inhibition of growth at 100 µM (Lemna aequinoctialis [9]) | inhibition of growth at 25 µM (Lemna aequinoctialis [10]) | inhibition of growth at 200 µM (Lemna aequinoctialis [11]) | inhibition of growth at 200 µM (Lemna aequinoctialis [12]) |
| --- | --- | --- | --- | --- | --- | --- | --- | --- | --- | --- | --- | --- | --- | --- | --- | --- |
| C/C=C(/C)C(=O)O[C@@H]1Cc2c(ccc3ccc(=O)oc23)OC1(C)C [JATAMANSIN] | Active | Active | – | 863 µM | – | 260 µM | 37.5% | 5.94% | 15.3% | 12.8% | 100% | 47.6% | 40.3% | 4.37% | – | – |
| COc1c2c(cc3oc(C)cc(=O)c13)OC(C)(C)[C@H](OC(=O)C(C)C)C2 | Active | Active | – | 14.8 µM | – | 74.1 µM | – | – | – | – | – | – | – | – | – | – |
| CC1(C)Oc2ccc3ccc(=O)oc3c2[C@@H](O)[C@H]1O | – | – | – | 439 µM | – | 361 µM | – | – | – | – | – | – | – | – | – | – |
| C/C=C(/C)C(=O)O[C@@H]1Cc2c(cc3oc(C)cc(=O)c3c2OC)OC1(C)C | Active | Active | – | 26.4 µM | – | 143 µM | – | – | – | – | – | – | – | – | – | – |
| CC(C)C(=O)O[C@@H]1Cc2c(ccc3ccc(=O)oc23)OC1(C)C | Active | Active | – | 169 µM | – | 237 µM | 19.6% | – | – | 54.3% | 58.8% | 23.5% | 84.9% | 20% | 87.4% | 100% |
| COc1c2c(cc3oc(C)cc(=O)c13)OC(C)(C)[C@H](O)C2 | Active | Active | Dose-dependent effect | 461 µM | Dose-dependent effect | 383 µM | – | – | – | – | – | – | – | – | – | – |
| CC(=O)O[C@@H]1[C@H](OC(=O)C(C)C)c2c(ccc3ccc(=O)oc23)OC1(C)C [SERAVSHANIN] | Active | Active | – | 162 µM | – | 402 µM | – | – | – | – | – | – | – | – | – | – |

Now from value to compound, other results behind:

| Activity [1] | Activity (Calmodulin (Bos taurus)) | SMILES | Activity (Echinochloa crus-galli) | IC50 (Echinochloa crus-galli) | Activity [2] | IC50 [2] | inhibition of growth at 25 µM (Lemna aequinoctialis [3]) | chlorophyll reduction at 12 µM (Lemna aequinoctialis [4]) | inhibition of growth at 12 µM (Lemna aequinoctialis [5]) | inhibition of growth at 50 µM (Lemna aequinoctialis [6]) | inhibition of growth at 100 µM (Lemna aequinoctialis [7]) | inhibition of growth at 50 µM (Lemna aequinoctialis [8]) | inhibition of growth at 100 µM (Lemna aequinoctialis [9]) | inhibition of growth at 25 µM (Lemna aequinoctialis [10]) | inhibition of growth at 200 µM (Lemna aequinoctialis [11]) | inhibition of growth at 200 µM (Lemna aequinoctialis [12]) |
| --- | --- | --- | --- | --- | --- | --- | --- | --- | --- | --- | --- | --- | --- | --- | --- | --- |
| Active | Active | CO[C@H]1c2c(ccc3ccc(=O)oc23)OC(C)(C)[C@@H]1O | Dose-dependent effect | 808 µM | Dose-dependent effect | 108 µM | – | – | – | – | – | – | – | – | – | – |
| Active | Active | CCC(=O)O[C@@H]1c2c(ccc3ccc(=O)oc23)OC(C)(C)[C@@H]1OC(C)=O | – | 439 µM | – | 396 µM | – | – | – | – | – | – | – | – | – | – |
| Active | Active | C/C=C(/C)C(=O)O[C@@H]1[C@H](O)c2c(ccc3ccc(=O)oc23)OC1(C)C | – | 155 µM | – | 262 µM | – | – | – | – | – | – | – | – | – | – |
| Active | Active | CC1(C)Oc2ccc3ccc(=O)oc3c2C[C@H]1O [(+)-LOMATIN] | Dose-dependent effect | 296 µM | Dose-dependent effect | 344 µM | – | – | – | – | – | – | – | – | – | – |
| Active | Active | CO[C@@H]1c2c(ccc3ccc(=O)oc23)OC(C)(C)[C@@H]1O | Dose-dependent effect | 6.19 µM | Dose-dependent effect | 325 µM | – | – | – | – | – | – | – | – | – | – |
| Active | Active | CC(C)C(=O)O[C@@H]1c2c(ccc3ccc(=O)oc23)OC(C)(C)[C@@H]1O | – | 595 µM | – | 189 µM | – | – | – | – | – | – | – | – | – | – |
